Laboratory results reported in ChEMBL document CHEMBL5236549, “Discovery of 2-Sulfinyl-Diazabicyclooctane Derivatives, Potential Oral β-Lactamase Inhibitors for Infections Caused by Serine β-Lactamase-Producing Enterobacterales” (J Med Chem, 2021).
Values after ≈ are worked out from the molar mass of the structure shown. Active and inactive are the calls of the source. The calls are words filed in the database; no cut-off is given here.

Key:
[1] = system: Enterobacter cloacae; experiment: Antibacterial activity against Enterobacter cloacae SR100108 assessed as reduction in bacterial growth by measuring minimum […] concentration incubated for 16 to 20 hrs by CLSI based two-fold serial dilution method; conditions: time 16-20 hrs
[2] = system: Klebsiella pneumoniae; experiment: Antibacterial activity against Klebsiella pneumoniae SR09635 assessed as reduction in bacterial growth by measuring minimum […] concentration incubated for 16 to 20 hrs by CLSI based two-fold serial dilution method; conditions: time 16-20 hrs
[3] = system: Klebsiella pneumoniae; experiment: Antibacterial activity against Klebsiella pneumoniae SR200487 assessed as reduction in bacterial growth by measuring minimum […] concentration incubated for 16 to 20 hrs by CLSI based two-fold serial dilution method; conditions: time 16-20 hrs
[4] = system: Klebsiella pneumoniae; experiment: Antibacterial activity against Klebsiella pneumoniae SR200487 assessed as inhibition of bacterial growth incubated for 16 to 24 hrs by CLSI based two-fold serial dilution method; assay type: functional; conditions: time 16-24 hrs
Outline: (§1)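 CLSI broth microdilution in cation-adjusted Mueller Hinton broth, twofold serial dilutions, about 5 × 10⁴ cfu/well from OD625, 35 °C for 16−20 h. MIC is the lowest concentration with no visible growth.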

[5] = system: Enterobacter cloacae; experiment: Antibacterial activity against Enterobacter cloacae SR200030 assessed as inhibition of bacterial growth incubated for 16 to 24 hrs by CLSI based two-fold serial dilution method; assay type: functional; conditions: time 16-24 hrs
Outline: as §1

[6] = system: Enterobacter cloacae; experiment: Antibacterial activity against Enterobacter cloacae SR100108 assessed as inhibition of bacterial growth incubated for 16 to 20 hrs by CLSI based two-fold serial dilution method
[7] = system: Escherichia coli; experiment: Antibacterial activity against Escherichia coli ATCC SR34100 assessed as reduction in bacterial growth by measuring minimum […] concentration incubated for 16 to 24 hrs by CLSI based two-fold serial dilution method; assay type: functional; conditions: time 16-24 hrs
Outline: (§2)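 MPC₁ by broth microdilution: twofold serial dilutions of inhibitor in cation-adjusted Mueller Hinton broth containing ceftibuten at 1 μg/mL. Inoculum about 5 × 10⁴ cfu/well final, set from OD625. Incubation at 35 °C for 16−20 h. […] N = 1.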

[8] = system: Enterobacter cloacae; experiment: Antibacterial activity against Enterobacter cloacae SR36276 assessed as reduction in bacterial growth by measuring minimum […] concentration incubated for 16 to 20 hrs by CLSI based two-fold serial dilution method; conditions: time 16-20 hrs
[9] = system: Escherichia coli; experiment: Antibacterial activity against Escherichia coli ATCC SR09613 assessed as reduction in bacterial growth by measuring minimum […] concentration incubated for 16 to 24 hrs by CLSI based two-fold serial dilution method; assay type: functional; conditions: time 16-24 hrs
Outline: as §2

[10] = system: Klebsiella pneumoniae; experiment: Antibacterial activity against Klebsiella pneumoniae SR201325 assessed as reduction in bacterial growth by measuring minimum […] concentration incubated for 16 to 24 hrs by CLSI based two-fold serial dilution method; assay type: functional; conditions: time 16-24 hrs
Outline: (§3)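 Inhibitor twofold serially diluted in cation-adjusted Mueller Hinton broth containing ceftibuten 1 μg/mL. About 5 × 10⁴ cfu/well, 35 °C for 16−20 h. […] N = 1.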

[11] = Inhibition of bacterial beta-lactamase OXA-48 using nitrocefin as substrate incubated for 20 mins; design: species or system Bacteria
Outline: (§4)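 Nitrocefin hydrolysis read by absorbance. Enzyme titrated to give about 0.2 absorbance change over the no-enzyme control. Enzyme added to nitrocefin (final 50 μg/mL) plus inhibitor, no preincubation, read after 20 min at 35 °C. IC50 is 50% reduction of hydrolysis. N = 1.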

[12] = system: Klebsiella pneumoniae; experiment: Antibacterial activity against Klebsiella pneumoniae ATCC SR201218 assessed as inhibition of bacterial growth incubated for 16 to 20 hrs by CLSI based two-fold serial dilution method
[13] = system: Enterobacter cloacae; experiment: Antibacterial activity against Enterobacter cloacae SR200030 assessed as reduction in bacterial growth by measuring minimum […] concentration incubated for 16 to 24 hrs by CLSI based two-fold serial dilution method; assay type: functional; conditions: time 16-24 hrs
Outline: as §3

[14] = system: Klebsiella pneumoniae; experiment: Antibacterial activity against Klebsiella pneumoniae SR200263 assessed as inhibition of bacterial growth incubated for 16 to 24 hrs by CLSI based two-fold serial dilution method; assay type: functional; conditions: time 16-24 hrs
Outline: as §1

[15] = system: Escherichia coli; experiment: Antibacterial activity against Escherichia coli ATCC SR09613 assessed as inhibition of bacterial growth incubated for 16 to 20 hrs by CLSI based two-fold serial dilution method
[16] = system: Klebsiella pneumoniae; experiment: Antibacterial activity against Klebsiella pneumoniae SR100758 assessed as reduction in bacterial growth by measuring minimum […] concentration incubated for 16 to 24 hrs by CLSI based two-fold serial dilution method; assay type: functional; conditions: time 16-24 hrs
Outline: as §3

[17] = system: Escherichia coli; experiment: Antibacterial activity against Escherichia coli ATCC SR34100 assessed as inhibition of bacterial growth incubated for 16 to 20 hrs by CLSI based two-fold serial dilution method
[18] = system: Klebsiella pneumoniae; experiment: Antibacterial activity against Klebsiella pneumoniae ATCC SR201218 assessed as reduction in bacterial growth by measuring minimum […] concentration incubated for 16 to 24 hrs by CLSI based two-fold serial dilution method; assay type: functional; conditions: time 16-24 hrs
Outline: as §2

[19] = system: Klebsiella pneumoniae; experiment: Antibacterial activity against Klebsiella pneumoniae SR09635 assessed as inhibition of bacterial growth incubated for 16 to 20 hrs by CLSI based two-fold serial dilution method
[20] = system: Klebsiella pneumoniae; experiment: Antibacterial activity against Klebsiella pneumoniae SR100758 assessed as inhibition of bacterial growth incubated for 16 to 24 hrs by CLSI based two-fold serial dilution method; assay type: functional; conditions: time 16-24 hrs
Outline: as §1

[21] = system: Klebsiella pneumoniae; experiment: Antibacterial activity against Klebsiella pneumoniae SR201325 assessed as inhibition of bacterial growth incubated for 16 to 20 hrs by CLSI based two-fold serial dilution method
[22] = Inhibition of bacterial beta-lactamase KPC-2 using nitrocefin as substrate incubated for 20 mins; design: species or system Bacteria
Outline: as §4

[23] = system: Klebsiella pneumoniae; experiment: Antibacterial activity against Klebsiella pneumoniae SR09603 assessed as inhibition of bacterial growth incubated for 16 to 20 hrs by CLSI based two-fold serial dilution method
[24] = system: Klebsiella pneumoniae; experiment: Antibacterial activity against Klebsiella pneumoniae SR200263 assessed as reduction in bacterial growth by measuring minimum […] concentration incubated for 16 to 20 hrs by CLSI based two-fold serial dilution method; conditions: time 16-20 hrs
[25] = system: Enterobacter cloacae; experiment: Antibacterial activity against Enterobacter cloacae SR36276 assessed as inhibition of bacterial growth incubated for 16 to 20 hrs by CLSI based two-fold serial dilution method
[26] = Inhibition of bacterial beta-lactamase CMY-2 using nitrocefin as substrate incubated for 20 mins; design: species or system Bacteria
Outline: as §4

[27] = system: Klebsiella pneumoniae; experiment: Antibacterial activity against Klebsiella pneumoniae ATCC BAA1705 assessed as inhibition of bacterial growth incubated for 16 to 20 hrs by CLSI based two-fold serial dilution method
[28] = system: Klebsiella pneumoniae; experiment: Antibacterial activity against Klebsiella pneumoniae ATCC BAA1705 assessed as reduction in bacterial growth by measuring minimum potentiating concentration incubated for 16 to 20 hrs by CLSI based two-fold serial dilution method; conditions: time 16-20 hrs
[29] = system: Klebsiella pneumoniae; experiment: Antibacterial activity against Klebsiella pneumoniae SR09603 assessed as reduction in bacterial growth by measuring minimum […] concentration incubated for 16 to 20 hrs by CLSI based two-fold serial dilution method; conditions: time 16-20 hrs
[30] = system: Escherichia coli; experiment: Antibacterial activity against Escherichia coli expressing CMY-2 assessed as inhibition of bacterial growth incubated for 16 to 24 hrs by CLSI based two-fold serial dilution method; assay type: functional; conditions: time 16-24 hrs
Outline: (§5)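 CLSI broth microdilution with twofold serial dilutions in cation-adjusted Mueller Hinton broth. Inoculum set from OD625 to about 5 × 10⁴ cfu/well final. Plates incubated at 35 °C for 16−20 h. MIC is the lowest concentration with no growth visible to the unaided eye.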

[31] = system: Escherichia coli; experiment: Antibacterial activity against Escherichia coli assessed as inhibition of bacterial growth incubated for 16 to 24 hrs by CLSI based two-fold serial dilution method; assay type: functional; conditions: time 16-24 hrs
Outline: as §5

[32] = system: Escherichia coli; experiment: Antibacterial activity against Escherichia coli expressing OXA-48 assessed as inhibition of bacterial growth incubated for 16 to 24 hrs by CLSI based two-fold serial dilution method; assay type: functional; conditions: time 16-24 hrs
Outline: as §5

[33] = system: Escherichia coli; experiment: Antibacterial activity against Escherichia coli expressing KPC-2 assessed as inhibition of bacterial growth incubated for 16 to 24 hrs by CLSI based two-fold serial dilution method; assay type: functional; conditions: time 16-24 hrs
Outline: as §5

[34] = system: Klebsiella pneumoniae; experiment: Antibacterial activity in ICR mouse infected with Klebsiella pneumoniae SR08667 assessed as reduction in bacterial colony forming units at 30 mg/kg,po administered upto 48 hrs after infection; assay type: functional, organism-based
Outline: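 Urinary tract infection model in 5-week-old female ICR mice, N = 5 per arm. 1.2 × 10⁶ CFU given transurethrally, urethra tied for 4 h. Oral dosing at 4, 8, 28 and 32 h post-infection in 0.5% methylcellulose: ceftibuten 30 mg/kg alone, ceftibuten 10 mg/kg plus prodrug 3, 10 or 30 mg/kg, or both at 30 mg/kg. Kidneys homogenized at 4 or 48 h and plated on modified Drigalski agar. Read-out is change in log CFU/kidney versus untreated controls at treatment start.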

[35] = system: Escherichia coli; experiment: Antibacterial activity against Escherichia coli expressing CTX-M-15 assessed as inhibition of bacterial growth incubated for 16 to 24 hrs by CLSI based two-fold serial dilution method; assay type: functional; conditions: time 16-24 hrs
Outline: as §5

## NC(=O)[C@@H]1CC[C@@H]2CN1C(=O)N2OS(=O)(=O)O [AVIBACTAM]
[1]
  MPC: 8 µg/mL
[2]
  MPC: 0.5 µg/mL
[3]
  MPC: 4 µg/mL
[4]
  MIC: > 32 µg/mL
[5]
  MIC: 32 µg/mL (≈ 121 µM)
[6]
  MIC: 32 µg/mL (≈ 121 µM)
[7]
  MPC: 0.125 µg/mL
[8]
  MPC: 4 µg/mL
[9]
  MPC: 0.5 µg/mL
[10]
  MPC: 2 µg/mL
[11]
  IC50: 5700 nM
[12]
  MIC: > 32 µg/mL
[13]
  MPC: 16 µg/mL
[14]
  MIC: > 32 µg/mL
[15]
  MIC: 16 µg/mL (≈ 60.3 µM)
[16]
  MPC: 2 µg/mL
[17]
  MIC: 16 µg/mL (≈ 60.3 µM)
[18]
  MPC: 1 µg/mL
[19]
  MIC: > 32 µg/mL
[20]
  MIC: > 32 µg/mL
[21]
  MIC: 32 µg/mL (≈ 121 µM)
[22]
  IC50: 72 nM
[23]
  MIC: > 32 µg/mL
[24]
  MPC: 0.063 µg/mL
[25]
  MIC: 32 µg/mL (≈ 121 µM)
[26]
  IC50: 59 nM
[27]
  MIC: 32 µg/mL (≈ 121 µM)
[28]
  MPC: 0.125 µg/mL
[29]
  MPC: 8 µg/mL

## Nc1nc(/C(=C/CC(=O)O)C(=O)N[C@@H]2C(=O)N3C(C(=O)O)=CCS[C@H]23)cs1 [CEFTIBUTEN]
[4]
  MIC: > 32 µg/mL
[30]
  MIC: > 32 µg/mL
[5]
  MIC: > 32 µg/mL
[6]
  MIC: > 32 µg/mL
[31]
  MIC: > 32 µg/mL
[32]
  MIC: > 32 µg/mL
[14]
  MIC: > 32 µg/mL
[33]
  MIC: 16 µg/mL (≈ 39 µM)
[34]
  Activity: inactive
[19]
  MIC: > 32 µg/mL
[20]
  MIC: > 32 µg/mL
[21]
  MIC: > 32 µg/mL
[23]
  MIC: > 32 µg/mL
[25]
  MIC: > 32 µg/mL
[35]
  MIC: 32 µg/mL (≈ 78 µM)
